Screening data (PubChem)
Shown are actives, neighbours in structure and some others; about 1.6% of the full set was active somewhere.
VLA-4 inh: inhibition in human VLA-4 binding assay, primary screen, VLA-4 allosteric modulator project, MLPCN library, flow cytometry, VLA-4 expressing cells | ligand binding flow cytometry | inhibition, % (about 7 µM as worked out from the volumes in the protocol) | AID 2557, 2010 | Integrin alpha-4 (Homo sapiens), P13612 | 330,000 tested, 0.2% active; in the data active = inhibition above about 50%
Target sequence (P13612 whole entry, looked up): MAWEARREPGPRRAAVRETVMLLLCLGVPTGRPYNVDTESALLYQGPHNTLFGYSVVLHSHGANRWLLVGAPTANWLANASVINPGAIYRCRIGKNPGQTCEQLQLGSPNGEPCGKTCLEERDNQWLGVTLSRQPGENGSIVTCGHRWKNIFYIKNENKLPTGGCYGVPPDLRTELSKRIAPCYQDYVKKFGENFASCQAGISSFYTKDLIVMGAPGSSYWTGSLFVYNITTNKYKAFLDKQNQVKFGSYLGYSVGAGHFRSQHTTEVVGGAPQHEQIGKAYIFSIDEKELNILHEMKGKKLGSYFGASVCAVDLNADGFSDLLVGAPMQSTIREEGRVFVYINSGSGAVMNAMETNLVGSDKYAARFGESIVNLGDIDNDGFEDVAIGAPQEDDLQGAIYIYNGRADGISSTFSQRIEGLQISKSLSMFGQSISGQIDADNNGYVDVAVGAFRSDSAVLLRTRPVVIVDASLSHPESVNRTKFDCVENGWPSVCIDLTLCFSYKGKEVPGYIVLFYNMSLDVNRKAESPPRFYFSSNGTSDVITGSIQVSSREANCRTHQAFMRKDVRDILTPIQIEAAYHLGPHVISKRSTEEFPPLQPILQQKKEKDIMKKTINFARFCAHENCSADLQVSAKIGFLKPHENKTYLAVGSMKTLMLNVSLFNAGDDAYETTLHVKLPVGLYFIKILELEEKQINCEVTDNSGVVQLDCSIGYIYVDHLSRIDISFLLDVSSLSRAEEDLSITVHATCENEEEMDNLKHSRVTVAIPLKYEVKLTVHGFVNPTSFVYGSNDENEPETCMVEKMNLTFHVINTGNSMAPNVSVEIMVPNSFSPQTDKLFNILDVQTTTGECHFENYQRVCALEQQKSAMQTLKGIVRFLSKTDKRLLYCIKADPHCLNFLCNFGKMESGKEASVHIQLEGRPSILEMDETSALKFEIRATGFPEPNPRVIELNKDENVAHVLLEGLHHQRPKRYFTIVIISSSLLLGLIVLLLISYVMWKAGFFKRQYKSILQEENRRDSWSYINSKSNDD
PG9 binder: binders of HIV-1 gp120 antibody PG9, primary screen, biochemical, TR-FRET; TR-FRET gp120-PG9 antibody binding; inhibition, % at 6.7 µM; 360,000 tested, 0.43% active; in the data active = inhibition above about 8.5%
Rev-erbA mod: modulators of Rev-erb alpha DNA binding, primary screen, biochemical, FITC-DNA, fluorescence polarization, uHTS. Rev-erbα–FITC-DNA binding, 90 min. Nuclear receptor subfamily 1 group D member 1 (Homo sapiens), P20393. 370,000 tested, 0.79% active. activity, % at 10 µM;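 active = activity above about 14%, limit read from the data; passing the limit was not always enough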;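 note: 0% = DMSO wells with 35 nM protein and 100% = DMSO wells with 750 nM protein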
NR2E3 ag-1: inhibitors of NR2E3-RetCOR corepressor binding, primary screen, NR2E3 agonist project, biochemical, TR-FRET, GST-NR2E3, biotin-RetCOR. 1536-well. Photoreceptor-specific nuclear receptor (Homo sapiens), Q9Y5X4. AID 2300, 2010. inhibition of corepressor binding, % at 4.78 µM. 320,000 tested, 0.12% active;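 active = percent inhibition above the cutoff of mean plus 3 SD of all tested compounds, set per screening campaign, cut at about 20% in these data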;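 note: 0% = DMSO wells and 100% = biotin wells as full block of FRET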
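Format: 1536-well format; test system: GST-NR2E3 and biotin-RetCOR proteins; read-out basis: percent inhibition of TR-FRET ratio; timing: 5 h incubation at 4 °C; detection: time-resolved FRET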
NR2E3 ag-2: NR2E3 agonists in two-hybrid cells, primary screen, cell-based, luminescence, CHO-S, Gal4-NCOR/VP16-NR2E3. Photoreceptor-specific nuclear receptor (Homo sapiens), Q9Y5X4. luciferase. 360,000 tested, 0.35% active. inhibition of corepressor binding, % at 3.98 µM;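 active = inhibition above the mean of all tested compounds plus 3 SD, cut at about 70% in these data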;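 note: 0% = DMSO with NR2E3 transfected cells and 100% = cells lacking NR2E3 construct; higher means lower luciferase signal from less NR2E3 corepressor binding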
VLA-4 mod pick: retest of VLA-4 allosteric modulators, confirmation, cell-based, cherry-picked plates, U937, HUTS-21 LIBS antibody; shares compounds with VLA-4 inh; U937 cells, HUTS-21 LIBS mAb binding, flow cytometry; LDV ligand present at threefold Kd; inhibition, % at 6.7 µM; 1,300 tested, 2% active; in the data active = inhibition above about 40%;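 note: 0% = ligand without compound and 100% = no ligand background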
An asterisk follows results filed as active; x = not tested or not shown.

SMILES | VLA-4 inh | PG9 binder | Rev-erbA mod | NR2E3 ag-1 | NR2E3 ag-2 | VLA-4 mod pick
CCCCN(C)C(=O)C(Cc1ccccc1)NS(=O)(=O)c1ccc2c(c1)CCC(=O)N2 (centres undefined) | 54* | -1 | -5 | 1 | 15 | -2
COc1cccc2cc(C(=O)NCCN3CCOCC3)c(=O)oc12 | 41 | 1 | -2 | -2 | 0 | -18
CCN(CC)CCOCCOC(=O)C1(c2ccccc2)CCCC1 | 57* | 0 | -6 | 1 | -1 | 2
O=C(Nc1ccccc1)Nc1ccncc1 | 62* | 0 | 5 | 1 | -11 | -10
O=C(Nc1ccccc1)c1cc(S(=O)(=O)N2CCCCC2)ccc1N1CCOCC1 | 19 | -2 | -2 | 3 | 11 | 0
O=C(Nc1c(Cl)cccc1Cl)c1ccc(-c2ccccc2)cc1 | 12 | -5 | -1 | 0 | -41 | x
C#CCCN([C@@H](CC(C)C)C(=O)OC)S(=O)(=O)c1ccccc1Br | x | x | 2 | x | x | x
C=CCOc1ccccc1CNc1cccc(F)c1 | 6 | 1 | 7 | 0 | 6 | x
NC[C@H]1O[C@H](O[C@@H]2[C@H](O)[C@@H](O[C@H]3O[C@H](CO)[C@@H](O)[C@H](N)[C@H]3O)[C@H](N)C[C@@H]2N)[C@H](O)[C@@H](O)[C@@H]1O | x | x | 0 | x | x | x
O=[N+]([O-])c1ccccc1Oc1ncccc1[N+](=O)[O-] | 72* | -1 | -3 | 2 | -24 | 10
OCC1OC(n2cnc3c(NC4CCCCC4)ncnc32)C(O)C1O (centres undefined) | -31 | -1 | 6 | 0 | -7 | 5
O=C(Nc1ccc2ccccc2c1)NC1CCCCN(Cc2ccc(Cl)cc2)C1=O (centres undefined) | x | x | 7 | x | x | x
O=C(Nc1ccc(F)cc1F)c1cc2ncc(Br)cn2n1 | x | 0 | 0 | x | x | x
Cc1nc2ccc(S(=O)(=O)NCC(=O)N(C)Cc3ccccc3Cl)cc2s1 | x | x | -5 | x | x | x
C=CC[n+]1c(C)csc1Nc1ccc(C)cc1 | 52* | -2 | 2 | 0 | -4 | 0
COC(=O)[C@]12CCCCC=C1N(Cc1ccccc1)C(=O)[C@H](CC(=O)NCC13CC4CC(CC(C4)C1)C3)C2 | x | -2 | -4 | x | -6 | x
NC1=NC2(CS1)CSC(N)=N2 | x | -3 | 1 | x | x | x
COc1cccc(-n2c(Cc3cc(=O)[nH]c(=O)[nH]3)nnc2SCC(=O)N2CCCC2)c1 | -8 | 0 | 3 | 3 | -23 | 15
O=C(NCCCNc1ccc(C(F)(F)F)cc1[N+](=O)[O-])c1cc(F)c(F)cc1Cl | 94* | 0 | 8 | 1 | 27 | 12
COC(=O)c1ccc(C(=S)N2CCCCC2)cc1 | 57* | -1 | 1 | 0 | -26 | 4
Cn1c(=O)[nH]c2c(Br)nccc21 | x | x | -1 | x | x | x
CCN(CC)CCN1C(=O)C(O)=C(C(=O)c2ccco2)C1c1ccccn1 (centres undefined) | 7 | -1 | -1 | 1 | 7 | x
CCCCNC(=S)N/N=C/c1cccc(OCC)c1O | -2 | 1 | 1 | 1 | -7 | x
Cc1ccc(-c2nn3c(-c4ccco4)nnc3c3ccccc23)cc1S(=O)(=O)NCC1CCCO1 (centres undefined) | 39 | 2 | 17 | -1 | -14 | 3
CCCCc1ccc(-n2c(Cc3cccs3)n[nH]c2=S)cc1 | 55* | -1 | -3 | 2 | 5 | 4
SMILES | VLA-4 inh | PG9 binder | Rev-erbA mod | NR2E3 ag-1 | NR2E3 ag-2 | VLA-4 mod pick
COc1ccc(C(C#N)c2ccc(=O)[nH]n2)cc1 (centres undefined) | 55* | -1 | -1 | 5 | -3 | -9
Cc1ccc(C(=O)OCC(=O)Nc2ccc(S(N)(=O)=O)cc2)c(O)c1 | 5 | -1 | 1 | -2 | 7 | 6
COc1ccc(/C=C/C(=O)Nc2ccccc2C(=O)O)cc1 | 7 | -1 | -3 | -1 | -76 | x
COc1cccc(N2CCN(c3ccc4nnc(CCC(=O)Nc5ccc(F)cc5)n4n3)CC2)c1 | 3 | -1 | 3 | 0 | -4 | x
CN1C2=NC(c3ccccc3)CC(=O)N2/C(=C\c2ccccc2)C1c1ccccc1C(F)(F)F (centres undefined) | x | x | 2 | x | x | x
CCOC(=O)c1c(C)[nH]c(C(=O)COC(=O)c2cnccn2)c1C | 10 | -1 | -2 | 0 | -15 | 0
COc1ccc(NC(=O)CN(c2cc(C)cc(C)c2)S(=O)(=O)c2c(C)n[nH]c2C)cc1 | 4 | 0 | 4 | 3 | -1 | x
COc1cc2c(cc1OC)C(c1ccc(Br)cc1)CC(=O)N2 (centres undefined) | 14 | 0 | 7 | x | -17 | 10
Cc1ccc(C(=O)Nc2nc3ccccc3n3nnnc23)cc1 | -2 | -1 | 8 | 2 | -24 | x
Cc1noc(C)c1COc1ccc(C(=O)NCCc2ccc(F)cc2)cc1 | 50* | 0 | -4 | -2 | 0 | 12
Nc1ncnc(Nc2ccccc2)n1 | 54* | 0 | -6 | 2 | -47 | -5
Cc1ccc(NC(=O)Nc2ccccc2C(N)=O)cc1 | -1 | 0 | 7 | 1 | -43 | 8
Cc1c(NC(=O)c2c(F)c(F)c(F)c(F)c2F)c(=O)n(-c2ccccc2)n1C | 4 | 1 | 3 | 0 | -7 | 0
CCOc1ccc(CNC(=O)CCCC(=O)n2ncc3cc(C)ccc32)cc1 | 59* | 2 | -5 | 7 | -89 | 5
C=C1CC[C@H](O)C/C1=C/C=C1\CCCC2(C)C1CCC2C(C)CCCC(C)C (some centres undefined) | x | x | 6 | x | x | x
Cc1cc(Cl)ccc1NC(=O)Cn1cncn1 | 53* | 0 | 3 | 5 | 12 | -1
CCOC(=O)c1cccc(Nc2ncnc3ccc(C)cc23)c1 | 5 | -1 | 7 | 1 | -21 | x
CCCCOc1ccc(C(=O)NC2CCCCN(CC)C2=O)cc1 (centres undefined) | x | x | -2 | x | x | x
C#CCN1CC(N2CCN(CCO)CC2)CS1(=O)=O (centres undefined) | x | x | -1 | x | x | x
C[C@H](NCCc1ccc(O)cc1)[C@H](O)c1ccc(O)cc1 | 52* | -1 | -3 | 3 | -17 | -9
CC(C)(C)OC(=O)CC1(C#N)c2ccccc2C(Br)=CN1C(=O)c1ccccc1 (centres undefined) | 21 | 0 | 6 | 4 | -6 | x
